# Measured values reported in ChEMBL document CHEMBL1955781, “Structure-activity relationship study of selective benzimidazole-based inhibitors of Cryptosporidium parvum IMPDH” (Bioorg Med Chem Lett, 2012).
# How the values were obtained:
# [1] = target: T1, Inosine-5'-monophosphate dehydrogenase (Cryptosporidium parvum, UniProt Q8T6T2); test: Inhibition of recombinant Cryptosporidium parvum IMPDH expressed in Escherichia coli assessed as NADH production preincubated for 5 mins by fluorescence assay in presence of bovine serum albumin
# T1 sequence (Q8T6T2 whole entry): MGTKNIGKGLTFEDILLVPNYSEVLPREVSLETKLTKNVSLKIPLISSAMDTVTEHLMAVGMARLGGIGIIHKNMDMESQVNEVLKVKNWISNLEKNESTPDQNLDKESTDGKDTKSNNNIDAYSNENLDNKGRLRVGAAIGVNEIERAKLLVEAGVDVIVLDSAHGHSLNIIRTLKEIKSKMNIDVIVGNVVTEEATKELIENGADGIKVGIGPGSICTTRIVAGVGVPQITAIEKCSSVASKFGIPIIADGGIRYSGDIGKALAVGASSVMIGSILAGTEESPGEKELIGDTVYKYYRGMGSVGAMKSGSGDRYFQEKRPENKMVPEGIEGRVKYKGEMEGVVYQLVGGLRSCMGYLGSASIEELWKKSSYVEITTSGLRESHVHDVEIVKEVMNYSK
# Outline: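 NADH production was followed at varying inhibitor concentrations, with 0.05% fatty-acid-free bovine serum albumin added to gauge non-specific binding. Values are the mean of three independent determinations unless otherwise flagged.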
# [2] = target: T1, Inosine-5'-monophosphate dehydrogenase; test: Inhibition of recombinant Cryptosporidium parvum IMPDH expressed in Escherichia coli assessed as NADH production preincubated for 5 mins by fluorescence assay
# Outline: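 Enzyme activity was tracked as NADH production across varying inhibitor concentrations. Values are the mean of three independent determinations unless otherwise flagged.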
# [3] = target: Inosine-5'-monophosphate dehydrogenase 2 (Homo sapiens, UniProt P12268); test: Inhibition of human IMPDH2
# [4] = test system: Cryptosporidium parvum; test: Antiparasitic activity against Cryptosporidium parvum infection model; assay type: functional, organism-based
# [5] = test system: Toxoplasma gondii; test: Antiparasitic activity against hypoxanthine-guanine-xanthine phosphoribosyltransferase gene knock out Toxoplasma gondii expressing Cryptosporidium parvum IMPDH infected in human foreskin fibroblasts assessed as parasite proliferation by fluorescence assay; assay type: functional, organism-based
# Outline: (§1)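 T. gondii strains carrying a yellow fluorescent protein reporter, grown in hTERT-immortalized human foreskin fibroblasts. Parasite proliferation is followed by fluorescence. Because the parasites grow in the host fibroblasts, the read-out also reflects host cell toxicity.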
# [6] = test system: Toxoplasma gondii; test: Antiparasitic activity against wild type Toxoplasma gondii expressing endogenous IMPDH infected in human foreskin fibroblasts assessed as inhibition of parasite proliferation by fluorescence assay; assay type: functional, organism-based; outline: as §1
# [7] = test system: Cryptosporidium parvum; test: Ratio of paromomycin EC50 to compound EC50 for Cryptosporidium parvum infection model; assay type: functional
# [8] = test system: Toxoplasma gondii; test: Selectivity ratio of EC50 for wild type Toxoplasma gondii expressing endogenous IMPDH to EC50 for hypoxanthine-guanine-xanthine phosphoribosyltransferase gene knock out Toxoplasma gondii expressing Cryptosporidium parvum IMPDH; assay type: functional
# [9] = test system: Cryptosporidium parvum; test: Antiparasitic activity against Cryptosporidium parvum infection model at 0.8 uM; assay type: functional; conditions: read-out: GI
# [10] = target: Inosine-5'-monophosphate dehydrogenase 1 (Homo sapiens, UniProt P20839); test: Inhibition of human IMPDH1
# Chain of Inosine-5'-monophosphate dehydrogenase 1 (P20839 whole entry): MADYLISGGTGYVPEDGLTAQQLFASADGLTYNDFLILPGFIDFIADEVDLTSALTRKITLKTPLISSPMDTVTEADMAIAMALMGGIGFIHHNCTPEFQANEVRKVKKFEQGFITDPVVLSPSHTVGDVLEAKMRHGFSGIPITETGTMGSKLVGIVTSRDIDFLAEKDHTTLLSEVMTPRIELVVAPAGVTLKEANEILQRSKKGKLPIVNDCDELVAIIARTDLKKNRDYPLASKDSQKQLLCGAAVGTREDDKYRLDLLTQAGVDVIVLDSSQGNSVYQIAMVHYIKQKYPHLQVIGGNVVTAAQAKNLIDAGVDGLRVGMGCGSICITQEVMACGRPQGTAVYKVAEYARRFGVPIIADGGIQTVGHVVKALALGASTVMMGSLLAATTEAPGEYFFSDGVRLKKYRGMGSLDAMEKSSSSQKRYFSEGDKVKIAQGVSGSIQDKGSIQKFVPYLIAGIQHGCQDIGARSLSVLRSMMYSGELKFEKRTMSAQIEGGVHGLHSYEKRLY
SMILES,IC50 [2] [nM],IC50 [3] [nM],IC50 [1] [nM],further results
O=C(Cn1c(-c2ccc[nH]2)nc2ccccc21)Nc1ccc(Cl)cc1,80,> 5000,120,–
O=C(Cn1c(-c2nccs2)nc2ccccc21)Nc1ccc(Br)cc1,28,> 5000,27,EC50 [4]: 700 nM; EC50 [5]: 300 nM; EC50 [6]: > 23000 nM
CC(C(=O)Nc1ccc(Cl)c(Cl)c1)n1c(-c2cscn2)nc2ccccc21 (stereo unspecified),240,> 5000,300,–
O=C(Cn1c(-c2ccc(F)cc2)nc2ccccc21)Nc1ccc(Cl)cc1,870,> 5000,1300,–
O=C(Cn1c(-c2cscn2)nc2ccccc21)Nc1ccc(F)cc1,900,> 5000,–,–
O=C(Cn1c(-c2ccccn2)nc2ccccc21)Nc1ccc2ccccc2c1,–,> 5000,14,EC50 [5]: 300 nM; EC50 [6]: 2700 nM
O=C(Cn1c(-c2ccccn2)nc2ccccc21)Nc1ccc(Cl)c(Cl)c1,22,> 5000,40,–
O=C(Cn1c(-c2cscn2)nc2ccccc21)Nc1ccc2ccccc2c1,7,> 5000,20,EC50 [4]: 900 nM; EC50 [5]: 600 nM; Ratio EC50 [7]: 2; EC50 [6]: 5000 nM; Ratio EC50 [8]: 9
O=C(Cn1c(-c2ccccc2)nc2ccccc21)Nc1ccc(Cl)cc1,210,> 5000,280,–
CC(C(=O)Nc1ccc(Cl)cc1)n1c(-c2cscn2)nc2ccccc21 (stereo unspecified),60,> 5000,80,–
O=C(Cn1c(-c2cccs2)nc2ccccc21)Nc1ccc(Cl)cc1,20,> 5000,60,–
O=C(Cn1c(-c2nccs2)nc2ccccc21)Nc1ccc(Cl)c(Cl)c1,18,> 5000,50,EC50 [4]: 1700 nM; EC50 [5]: 700 nM; Ratio EC50 [7]: 2; EC50 [6]: 3000 nM; Ratio EC50 [8]: 5
O=C(Cn1c(-c2cscn2)nc2ccccc21)Nc1ccc(Cl)c2ccccc12,5000,> 5000,–,–
O=C(Cn1c(-c2cncs2)nc2ccccc21)Nc1ccc(Cl)cc1,35,> 5000,60,–
O=C(Cn1c(-c2nccs2)nc2ccccc21)Nc1ccc2ccccc2c1,8,> 5000,20,EC50 [4]: < 800 nM; EC50 [5]: 500 nM; Ratio EC50 [7]: 2; EC50 [6]: 17000 nM; Ratio EC50 [8]: 30; inhibition of growth at 0.8 µM [9]: 80%
N#Cc1cc(NC(=O)Cn2c(-c3ccccn3)nc3ccccc32)ccc1Cl,22,> 5000,40,–
NC[C@@H]1O[C@H](O[C@H]2[C@@H](O)[C@H](O[C@@H]3[C@@H](O)[C@H](N)C[C@H](N)[C@H]3O[C@H]3O[C@H](CO)[C@@H](O)[C@H](O)[C@H]3N)O[C@@H]2CO)[C@H](N)[C@@H](O)[C@@H]1O [PAROMOMYCIN],–,–,–,EC50 [4]: 65000 nM
Cn1cc(-c2nc3ccccc3n2CC(=O)Nc2ccc(Cl)cc2)cn1,35,> 5000,42,–
CC(C)C(C(=O)Nc1ccc(Cl)cc1)n1c(-c2cscn2)nc2ccccc21 (stereo unspecified),5000,> 5000,–,–
O=C(Cn1c(-c2ccccn2)nc2ccccc21)Nc1ccc(Cl)cc1,43,> 5000,90,–
O=C(Cn1c(-c2ccc(Cl)cc2)nc2ccccc21)Nc1ccc(Cl)cc1,450,> 5000,–,–
CC(C(=O)Nc1ccc(Cl)cc1)n1c(-c2nccs2)nc2ccccc21 (stereo unspecified),23,> 5000,30,–
O=C(Cn1c(-c2cscn2)nc2ccccc21)Nc1ccc(C(F)(F)F)cc1,220,> 5000,330,–

# Now from value to molecule, other results behind:
IC50 [2] [nM],IC50 [3] [nM],SMILES,IC50 [1] [nM],further results
490,> 5000,O=C(Cn1c(-c2cscn2)nc2ccccc21)Nc1cccc(Cl)c1,1430,–
30,> 5000,O=C(Cn1c(-c2nccs2)nc2ccccc21)Nc1ccc(Cl)cc1,50,–
370,> 5000,N#Cc1ccc(NC(=O)Cn2c(-c3cscn3)nc3ccccc32)cc1,–,–
120,> 5000,O=C(Cn1c(-c2cscn2)nc2ccccc21)Nc1ccc(Cl)cc1,200,–
5000,> 5000,Cc1nc2ccccc2n1CC(=O)Nc1ccc(Cl)cc1,–,–
140,> 5000,O=C(Cn1c(-c2cscn2)nc2ccccc21)Nc1ccc(OC(F)(F)F)cc1,–,–
30,> 5000,N#Cc1cc(NC(=O)Cn2c(-c3cscn3)nc3ccccc32)ccc1Cl,60,–
60,> 5000,O=C(Cn1c(-c2cscn2)nc2ccccc21)Nc1ccc(Br)cc1,–,–
–,> 5000,O=C(Cn1c(-c2cscn2)nc2ccccc21)NCc1ccc(Cl)cc1,–,–
5000,> 5000,O=C(Cn1c(-c2cscn2)nc2ccccc21)Nc1ccccc1Cl,–,–
5000,> 5000,CS(=O)(=O)c1ccc(NC(=O)Cn2c(-c3cscn3)nc3ccccc32)cc1,–,–
170,> 5000,O=C(Cn1c(-c2ncco2)nc2ccccc21)Nc1ccc(Cl)cc1,230,–
120,> 5000,CSc1ccc(NC(=O)Cn2c(-c3cscn3)nc3ccccc32)cc1,69,–
–,> 50000,COc1ccc(NC(=O)Cn2c(-c3cscn3)nc3ccccc32)cc1,–,IC50 [10]: > 50000 nM
5000,> 5000,CC(C)c1ccc(NC(=O)Cn2c(-c3cscn3)nc3ccccc32)cc1,–,–
30,> 5000,O=C(Cn1c(-c2cscn2)nc2ccccc21)Nc1ccc(Cl)c(Cl)c1,90,–
